Reference: ChEMBL document CHEMBL3808312, “Bioactive Constituents of Glycyrrhiza uralensis (Licorice): Discovery of the Effective Components of a Traditional Herbal Medicine” (J Nat Prod, 2016)
Active and inactive are the calls of the source. The rule behind the calls is not given here.

Assays:
[1] = tested on: Influenza A virus; experiment: Antiviral activity against Influenza A virus A/WSN/33(H1N1) infected in MDCK cells at 100 uM preincubated with virus for 15 mins followed by cells addition measured at 36 hrs post infection; format: functional, A/WSN/1933(H1N1)
Method in brief: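 MDCK canine kidney cells grown in DMEM and infected with influenza A/WSN/33 (H1N1). Compounds screened at 100 μM. Oseltamivir phosphate served as the positive control.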

[2] = target: T1, Nuclear factor erythroid 2-related factor 2 (Homo sapiens) (UniProt Q16236); experiment: Activation of NRF2 transcription in human HepG2C8 cells at 10 uM after 6 hrs by luciferase reporter gene assay relative to control; format: cell-based
T1 sequence (whole entry): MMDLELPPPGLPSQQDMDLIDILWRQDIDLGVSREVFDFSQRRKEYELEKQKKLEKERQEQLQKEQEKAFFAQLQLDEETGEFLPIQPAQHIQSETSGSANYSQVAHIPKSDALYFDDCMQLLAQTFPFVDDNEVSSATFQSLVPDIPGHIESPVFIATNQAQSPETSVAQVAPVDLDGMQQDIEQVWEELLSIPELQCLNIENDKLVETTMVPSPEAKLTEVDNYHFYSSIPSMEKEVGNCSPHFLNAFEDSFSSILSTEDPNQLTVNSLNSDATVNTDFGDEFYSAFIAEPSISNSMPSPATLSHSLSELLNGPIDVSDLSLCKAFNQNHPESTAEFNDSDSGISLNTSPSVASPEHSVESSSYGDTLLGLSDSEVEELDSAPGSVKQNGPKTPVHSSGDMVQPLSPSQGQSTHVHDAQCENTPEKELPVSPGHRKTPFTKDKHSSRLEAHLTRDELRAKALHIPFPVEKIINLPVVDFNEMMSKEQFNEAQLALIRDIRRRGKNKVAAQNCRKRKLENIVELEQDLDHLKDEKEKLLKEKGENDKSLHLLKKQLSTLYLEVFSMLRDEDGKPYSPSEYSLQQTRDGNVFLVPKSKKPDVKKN
Method in brief: (§1)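 Luciferase reporter in HepG2C8 cells, which are HepG2 stably transfected with an Nrf2 luciferase reporter and grown in MEM. Screened at 10 μM, with dose-response over 2.5−40 μM. Activity expressed as fold of control. tBHQ positive control.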

[3] = target: T1, Nuclear factor erythroid 2-related factor 2 (Homo sapiens); experiment: Activation of NRF2 transcription in human HepG2C8 cells after 6 hrs by luciferase reporter gene assay; format: cell-based; method in brief: as §1
[4] = target: T2, Tyrosinase (Homo sapiens) (UniProt P14679); experiment: Inhibition of tyrosinase (unknown origin) using L-tyrosine as substrate assessed as oxidation of L-tyrosine at 20 uM after 15 mins
T2 sequence (whole entry): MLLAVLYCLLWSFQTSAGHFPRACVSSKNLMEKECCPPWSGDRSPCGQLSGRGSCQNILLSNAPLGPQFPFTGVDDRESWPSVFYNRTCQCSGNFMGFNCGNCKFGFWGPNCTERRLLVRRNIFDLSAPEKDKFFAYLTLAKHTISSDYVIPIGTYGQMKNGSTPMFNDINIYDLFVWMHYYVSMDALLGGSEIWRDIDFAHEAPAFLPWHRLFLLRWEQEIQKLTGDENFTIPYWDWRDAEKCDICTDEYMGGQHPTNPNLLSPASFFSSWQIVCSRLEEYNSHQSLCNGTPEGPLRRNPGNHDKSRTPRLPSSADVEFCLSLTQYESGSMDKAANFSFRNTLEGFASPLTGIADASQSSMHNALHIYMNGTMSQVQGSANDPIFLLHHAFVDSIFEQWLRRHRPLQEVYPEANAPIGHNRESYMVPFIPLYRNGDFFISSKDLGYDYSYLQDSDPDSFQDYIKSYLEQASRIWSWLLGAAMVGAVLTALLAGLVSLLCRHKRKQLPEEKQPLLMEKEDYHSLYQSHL
Method in brief: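 Tyrosinase at 333 U/mL (stock) in 45 mM sodium phosphate, pH 6.6, with 2 mM L-tyrosine (stock). Incubated 37 °C for 15 min; oxidation read at 492 nm. Screened at 20 μM; dose-response for IC50. Glyasperin C positive control.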

[5] = tested on: Mus musculus; experiment: In vivo NRF2 activation in ip dosed C57BL/6J mouse assessed as increase in liver transcription of HO-1 administered as qd for 3 days measured 3 hrs post last dose by qRT-PCR analysis; format: functional, organism-based
Method in brief: (§2)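 Male C57BL/6J mice given compound in corn oil at 5 or 10 mg/kg ip for three consecutive days; controls received corn oil. Liver harvested 3 h after final dose. HO-1 and NQO-1 mRNA measured by qRT-PCR with mouse primers. Nrf2 and HO-1 protein measured by Western blot (20 μg, 10% SDS-PAGE, ECL).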

[6] = tested on: Mus musculus; experiment: In vivo NRF2 activation in ip dosed C57BL/6J mouse assessed as increase in liver transcription of NQO-1 administered as qd for 3 days measured 3 hrs post last dose by qRT-PCR analysis; format: functional, organism-based; method in brief: as §2
[7] = tested on: Mus musculus; experiment: In vivo increase in NRF2 levels in C57BL/6J mouse liver at 5 to 10 mg/kg, ip qd administered for 3 days measured 3 hrs post last dose by Western blot analysis; format: functional, organism-based; method in brief: as §2
[8] = tested on: Mus musculus; experiment: In vivo increase in HO-1 levels in C57BL/6J mouse liver at 5 to 10 mg/kg, ip qd administered for 3 days measured 3 hrs post last dose by Western blot analysis; format: functional, organism-based; method in brief: as §2
[9] = tested on: Mus musculus; experiment: Hepatoprotective activity in ip dosed C57BL/6J mouse assessed as reduction in CCL4-induced serum ALT level administered qd for 3 days followed by CCL4 addition at 3 hrs post last dose measured after 24 hrs; format: functional, organism-based
Method in brief: (§3)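 Seven-week-old male C57BL/6J mice, n = 10/group, given compound in corn oil (0.5 or 1 mg/mL) at 5 or 10 mg/kg ip once daily for 3 days. CCl4 at 200 μL/kg ip (2% v/v in corn oil) given 3 h after the last dose. Sacrifice at 24 h. Serum ALT/AST measured; liver GSH by GSH/GSSG kit normalized to BCA protein; left lobe H&E stained and scored blind at 4× and 20×.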

[10] = tested on: Mus musculus; experiment: Hepatoprotective activity in ip dosed C57BL/6J mouse assessed as reduction in CCL4-induced serum AST level administered qd for 3 days followed by CCL4 addition at 3 hrs post last dose measured after 24 hrs; format: functional, organism-based; method in brief: as §3
[11] = tested on: Mus musculus; experiment: Hepatoprotective activity in C57BL/6J mouse assessed as prevention of CCL4-induced severe hepatic lesions at 5 mg/kg, ip administered qd for 3 days followed by CCL4 addition at 3 hrs post last dose measured after 24 hrs by hematoxylin-eosin staining; format: functional, organism-based; method in brief: as §3
[12] = tested on: Mus musculus; experiment: (§4) Hepatoprotective activity in C57BL/6J mouse assessed as attenuation of CCL4-mediated GSH level depletion measured as GSH level […] of protein at 5 mg/kg, ip administered qd for 3 days followed by CCL4 addition at 3 hrs post last dose measured after 24 hrs by GSH/GSSG assay (reference value: 0.86 +/- 0.38 nmol); format: functional; method in brief: as §3
[13] = tested on: Mus musculus; experiment: as §4, with “at 10” for “at 5”; format: functional; method in brief: as §3
[14] = tested on: HepG2; experiment: Toxicity in human HepG2 cells at 20 to 40 uM; format: cell-based; settings: hepg2, 40 µM
[15] = target: T1, Nuclear factor erythroid 2-related factor 2 (Homo sapiens); experiment: Activation of NRF2 in human HepG2 cells assessed as induction of HO-1 transcription by RT-PCR analysis; format: cell-based
Method in brief: (§5)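 HepG2 cells treated with or without compound. HO-1 and NQO1 transcripts measured by RT-PCR after total RNA extraction and reverse transcription, amplified against β-actin with human primers. For protein, 20 μg lysate (RIPA) separated on 10% SDS-PAGE, blotted to PVDF, probed with antibodies to Nrf2, HO-1, NQO-1 and β-actin, and detected by ECL.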

[16] = target: T1, Nuclear factor erythroid 2-related factor 2 (Homo sapiens); experiment: Activation of NRF2 transcription in human HepG2C8 cells at 20 uM after 6 hrs by luciferase reporter gene assay relative to control; format: cell-based; method in brief: as §1
[17] = target: T1, Nuclear factor erythroid 2-related factor 2 (Homo sapiens); experiment: Activation of NRF2 transcription in human HepG2C8 cells at 40 uM after 6 hrs by luciferase reporter gene assay relative to control; format: cell-based; method in brief: as §1
[18] = target: T1, Nuclear factor erythroid 2-related factor 2 (Homo sapiens); experiment: Activation of NRF2 in human HepG2 cells assessed as induction of NQO-1 transcription by RT-PCR analysis; format: cell-based; method in brief: as §5
[19] = target: T1, Nuclear factor erythroid 2-related factor 2 (Homo sapiens); experiment: Activation of NRF2 in human HepG2 cells assessed as upregulation of HO-1 level by Western blot analysis; format: cell-based; method in brief: as §5
[20] = target: T1, Nuclear factor erythroid 2-related factor 2 (Homo sapiens); experiment: Activation of NRF2 in human HepG2 cells by Western blot analysis; format: cell-based; method in brief: as §5

**Q.** Which Activity [1] does the source give for `COc1cc(O)ccc1/C=C/C(=O)c1ccc(O)cc1` [ECHINATIN] here?
**A.** >30%

**Q.** And the fold change (FC) [2]?
**A.** 5.46

**Q.** And the Activity [3]?
**A.** Dose-dependent effect

**Q.** What about the inhibition [4] of the same compound?
**A.** Active

**Q.** And the Activity [5]?
**A.** Dose-dependent effect

**Q.** What about the Activity [6] of the same compound?
**A.** Dose-dependent effect

**Q.** What about the Activity [7] of the same compound?
**A.** Active

**Q.** And the Activity [8]?
**A.** Active

**Q.** And the Activity [9]?
**A.** Dose-dependent effect

**Q.** What about the Activity [10] of the same compound?
**A.** Dose-dependent effect

**Q.** And the Activity [11]?
**A.** Active

**Q.** What about the Activity [12] of the same compound?
**A.** 2.42 nmol

**Q.** What about the Activity [13] of the same compound?
**A.** 2.58 nmol

**Q.** And the Activity [14]?
**A.** Toxic

**Q.** And the Activity [15]?
**A.** Dose-dependent effect

**Q.** And the fold change (FC) [16]?
**A.** 6.8

**Q.** And the fold change (FC) [17]?
**A.** 4.3

**Q.** What about the Activity [18] of the same compound?
**A.** Dose-dependent effect

**Q.** And the Activity [19]?
**A.** Dose-dependent effect

**Q.** And the Activity [20]?
**A.** Dose-dependent effect
